Consider four molecules from PMC12401638 (Drug Testing and Analysis, 2025).

Where two headings read alike, the source gives them in different places.

A short description of data set [1]: Metabolite identification by human liver microsome incubation and LC-QTOF-MS. It counts as in vitro ADME. The conditions noted are these: HLM incubation 37°C, 2 h. An outline of the steps: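 Pooled human liver microsomes (50 donors, 20 mg/mL stock) with NADPH (10 mM stock) in 100 mM phosphate buffer, pH 7.4, 10 mM MgCl2. Controls: buffer only, and buffer plus NADPH without microsomes. Microsomal samples run in duplicate. Incubated 2 h at 37°C, quenched with acetonitrile, centrifuged, supernatant partly dried and filtered. Analysed by LC-QTOF-MS with an ammonium formate (10 mM, pH 3) / MeOH:ACN gradient.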
On the technique in general: Microsomes from liver hold many membrane-bound enzymes, among them those of drug oxidation.

The next data set deals with CB1 (Homo sapiens, UniProt P21554). Put plainly: cell-based. It counts as cell-based.
Data set [2] deals with T1, CB2 (Homo sapiens, UniProt P34972). Put plainly: cell-based. In kind it is cell-based.
Data set [3] concerns the target T1, CB2. The conditions noted are these: [35S]GTPγS, cAMP and βarr2 recruitment assay; cited from earlier work. In general terms: Binding of GTPγS marks nucleotide exchange on a G protein.
The next data set deals with neuropathic pain. The conditions noted are these: mouse model for neuropathic pain; cited from earlier work.
The test system of data set [4] is both cannabinoid receptors. Particulars: cited from earlier work.

CB1, sequence (P21554 whole entry): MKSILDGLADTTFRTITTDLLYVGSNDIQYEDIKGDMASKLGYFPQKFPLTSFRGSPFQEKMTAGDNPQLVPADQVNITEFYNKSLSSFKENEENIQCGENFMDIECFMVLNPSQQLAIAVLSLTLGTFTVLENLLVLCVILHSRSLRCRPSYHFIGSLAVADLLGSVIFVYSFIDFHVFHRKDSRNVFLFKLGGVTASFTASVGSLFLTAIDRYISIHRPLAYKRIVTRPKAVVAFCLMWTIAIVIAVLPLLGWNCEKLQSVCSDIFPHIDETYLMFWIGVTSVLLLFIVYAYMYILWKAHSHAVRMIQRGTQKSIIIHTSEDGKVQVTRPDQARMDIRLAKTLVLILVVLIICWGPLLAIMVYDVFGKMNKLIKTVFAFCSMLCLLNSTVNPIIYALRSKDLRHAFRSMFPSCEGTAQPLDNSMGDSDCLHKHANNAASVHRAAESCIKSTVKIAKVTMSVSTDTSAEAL
CB1, sequence (P32121 whole entry partner): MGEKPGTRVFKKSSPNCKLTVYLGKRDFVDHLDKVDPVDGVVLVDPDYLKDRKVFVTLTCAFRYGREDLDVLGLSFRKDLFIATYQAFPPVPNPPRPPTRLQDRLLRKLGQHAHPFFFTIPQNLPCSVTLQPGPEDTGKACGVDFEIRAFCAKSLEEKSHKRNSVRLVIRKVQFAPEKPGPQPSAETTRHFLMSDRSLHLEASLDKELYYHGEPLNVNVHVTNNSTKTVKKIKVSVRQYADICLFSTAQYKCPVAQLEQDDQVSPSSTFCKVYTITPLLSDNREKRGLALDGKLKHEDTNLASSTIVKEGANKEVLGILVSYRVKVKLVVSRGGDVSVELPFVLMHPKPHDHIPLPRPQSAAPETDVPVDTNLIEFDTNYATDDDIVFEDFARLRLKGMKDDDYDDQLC
T1 sequence (P34972 whole entry): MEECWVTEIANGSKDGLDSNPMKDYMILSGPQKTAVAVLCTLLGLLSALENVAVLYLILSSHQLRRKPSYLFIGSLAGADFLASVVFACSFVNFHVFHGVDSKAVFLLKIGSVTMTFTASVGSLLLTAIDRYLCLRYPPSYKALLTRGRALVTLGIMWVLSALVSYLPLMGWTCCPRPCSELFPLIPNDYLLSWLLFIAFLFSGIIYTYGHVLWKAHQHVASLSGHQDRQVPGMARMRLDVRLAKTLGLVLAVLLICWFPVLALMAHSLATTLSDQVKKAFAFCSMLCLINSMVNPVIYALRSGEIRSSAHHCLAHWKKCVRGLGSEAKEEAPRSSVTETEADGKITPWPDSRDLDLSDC
T1 sequence (P32121 whole entry partner): as the sequence (P32121 whole entry partner) above

On to `Cc1c(Br)cn(Cc2ccc(F)cc2)c(=O)c1NC(=O)C1CCCCC1` [CH‐FUBBMPDORA, N‐[5‐bromo‐1‐(4‐fluorobenzyl)‐4‐methyl‐2‐oxo‐1,2‐dihydropyridin‐3‐yl)cyclohexanecarboxamide], for which the “number of metabolites identified” value in data set [1] is given as “Four”. Besides, the “Area (LC-QTOF-MS peak area)” value in data set [1] (with NADPH) was determined as 5.68e + 05. In addition, the EC50 on CB1 was determined as 3780 nM; on CB2 [2], 4270 nM.
Take `CCCCCn1cc(C(=O)c2cccc3ccccc23)c2ccccc21` [JWH‐018]: the “E max (%) (95% CI), CB1, relative to CP55,940 (100%)” value on CB1 is 378 (348–409) %. Moreover, the EC50 on CB1 (read-out: EC 50 (nM) (95% CI), CB1) turned out to be 14.3 nM; at CB2 [2] (read-out: EC 50 (nM) (95% CI), CB2), 4.36 nM. For the same molecule, the “E max (%) (95% CI), CB2, relative to CP55,940 (100%)” value on CB2 [2] was 63.2 (55.8–70.9) %.
`Cc1c(Br)cn(Cc2ccc(F)cc2)c(=O)c1NC(=O)C1CCCCCC1` [C2, N‐(5‐bromo‐1‐(4‐fluorobenzyl)‐4‐methyl‐2‐oxo‐1,2‐dihydropyridin‐3‐yl)cycloheptanecarboxamide]: the “CB1 activity compared with CH-FUBBMPDORA” value on CB1 was “more active than CH‐FUBBMPDORA”. Besides, on CB2 [3], the “activation potential at CB2” value is “(very) limited activation potential”. For the same molecule, at CB2 [2], the “CB2 receptor activation potential compared with CH-FUBBMPDORA” value was “almost identical and equally weak”. The antinociceptive activity result in the data set with neuropathic pain is “displayed antinociceptive activity”.
On to `Cc1c(Br)cn(Cc2ccc(F)cc2)c(=O)c1C(=O)NC1CCCCCC1` [B2, 5‐bromo‐N‐cycloheptyl‐1‐(4‐fluorobenzyl)‐4‐methyl‐2‐oxo‐1,2‐dihydropyridine‐3‐carboxamide], for which the “activity and affinity at both cannabinoid receptors” value in data set [4] is “nanomolar activity and affinity”.
